From paper PMC5548977 (ESMO Open, 2017)

Assays:
GRP78 = conditions: tumour cells; independent preclinical studies; cited from earlier work
[1] = test system: drug-resistant PDAC cells; conditions: cited from earlier work
[2] = in vitro, combination with different classes of cancer drugs; ref 23 24; cited from earlier work
[3] = Pharmacokinetics: total ruthenium in plasma by ICP-MS, cycle 1; type: in vivo, human
In short: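 Cycle 1 plasma was taken on days 1, 2 and 8, pre-infusion and at 15 min, 30 min, 1, 2, 4, 6–8, 10–12 and 24 hours post-infusion, plus pre-dose day 8. Total ruthenium (free and bound) was measured by ICP-MS. Drug was reconstituted in normal saline and given intravenously over 30 min (<500 mL) or 60–90 min (>500 mL). Parameters were derived from concentration–time data and summarised descriptively.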

advanced solid tumours = assay: Anti-tumour activity, tumour response by CT; type: in vivo, human
In short: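 Adult patients with refractory advanced solid tumours got intravenous infusions on days 1, 8 and 15 of 28-day cycles, at 20–780 mg/m2. CT response assessment was done at baseline and every two cycles per RECIST V.1.1. Disease control was defined as CR, PR or SD. Evaluable patients had at least one response assessment. Treatment continued until confirmed PD. Analysis was descriptive.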

[4] = test system: metastatic osteosarcoma cells; conditions: ex vivo lung metastases model; cited from earlier work
[5] = test system: patients with advanced solid tumours; assay: Phase I dose-escalation study: adverse events, dose-limiting toxicities, MTD; type: in vivo, human
In short: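 Dosing was intravenous on days 1, 8 and 15 every 28 days, with dose by BSA (actual weight) recalculated each cycle. Escalation started at 20 mg/m2 with one patient per level, doubling until ≥grade 2 toxicity, then 3+3, across nine cohorts up to 780 mg/m2, with an expansion cohort at MTD. Dexamethasone 10 mg IV plus IV 5-HT antagonist premedication was recommended. AEs/DLTs were graded by NCI CTCAE V.3.0 and followed 30 days post-treatment.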

[6] = ref 9 10, cited from earlier work
[7] = 10 patients with disease control
[8] = efficacy-evaluable population (n=38)

Compound: [Cl][Ru-]([Cl])([Cl])[Cl].[Na+].c1ccc2[nH]ncc2c1.c1ccc2[nH]ncc2c1 [IT-139, sodium trans-(tetrachlorobis(1H-indazole)ruthenate(III))]
- effect on stress induction of GRP78 (GRP78): suppressing the stress induction of GRP78 in tumour cells
- effect on GRP78 chemoresistance ([1]; PDAC model): inhibits GRP78 chemoresistance
- sensitivity to cytotoxic drugs ([1]; in combination with gemcitabine, drug-resistant PDAC cells): sensitivity to cytotoxic drugs was restored
- synergy in combination [2]: marked synergy
- mean half-life (t1/2) ([3]; across dose levels, may not represent true terminal half-life): 113 h
- pharmacokinetic linearity ([3]; across the dose range evaluated (20-780 mg/m^2)): first-order linear pharmacokinetics
- dose dependence of PK parameters ([3]; in vivo): increased proportionally with dose
- mean total clearance (CLtotal) ([3]; in vivo): 164 mL/h
- percentage of the administered dose excreted in the urine (mean) ([3]; in vivo): 1.14%
- patients with target lesion size reductions (advanced solid tumours; 8 of 38 efficacy-evaluable patients): 21%
- median duration of disease control (advanced solid tumours; [7]): 9 weeks
- range of duration of disease control (advanced solid tumours; [7]): 1–98 weeks
- duration of SD from initiation of therapy until PD (advanced solid tumours; carcinoid patient continued on compassionate use protocol): 54 weeks
- number of patients with PR (advanced solid tumours; [8]): 1
- number of patients with SD (advanced solid tumours; [8]): 9
- disease control in patients with carcinoid neuroendocrine tumours (advanced solid tumours; one PR and two SDs): three of five patients had disease control
- single-agent anti-tumour activity (advanced solid tumours; weekly i.v. days 1, 8 and 15 of every 28-day cycle): modest anti-tumour activity
- tumour burden [4]: decrease in tumour burden after treatment
- Any adverse event, patients ([5]; 20 mg/m^2 (n=1)): 1
- Maximum severity of adverse event Grade 1, patients ([5]; 20 mg/m^2 (n=1)): 1
- Related adverse event (related to study drug as assessed by the investigator), patients ([5]; 20 mg/m^2 (n=1)): 1
- Any adverse event, patients ([5]; 40 mg/m^2 (n=1)): 1
- Maximum severity of adverse event Grade 2, patients ([5]; 40 mg/m^2 (n=1)): 1
- Related adverse event (related to study drug as assessed by the investigator), patients ([5]; 40 mg/m^2 (n=1)): 1
- Any adverse event, patients ([5]; 80 mg/m^2 (n=1)): 1
- Maximum severity of adverse event Grade 1, patients ([5]; 80 mg/m^2 (n=1)): 1
- Related adverse event (related to study drug as assessed by the investigator), patients ([5]; 80 mg/m^2 (n=1)): 1
- Any adverse event, patients ([5]; 160 mg/m^2 (n=1)): 1
- Maximum severity of adverse event Grade 1, patients ([5]; 160 mg/m^2 (n=1)): 1
- Related adverse event (related to study drug as assessed by the investigator), patients ([5]; 160 mg/m^2 (n=1)): 1
- Any serious adverse event, patients ([5]; 320 mg/m^2 (n=7)): 4
- Discontinued treatment due to adverse event, patients ([5]; 320 mg/m^2 (n=7)): 1
- Maximum severity of adverse event Grade 1, patients ([5]; 320 mg/m^2 (n=7)): 1
- Maximum severity of adverse event Grade 2, patients ([5]; 320 mg/m^2 (n=7)): 3
- Maximum severity of adverse event Grade 3, patients ([5]; 320 mg/m^2 (n=7)): 3
- Maximum severity of adverse event ≥ Grade 3, patients ([5]; 320 mg/m^2 (n=7)): 3
- Related adverse event (related to study drug as assessed by the investigator), patients ([5]; 320 mg/m^2 (n=7)): 7
- Related serious adverse event, patients ([5]; 320 mg/m^2 (n=7)): 1
- Any adverse event, patients ([5]; 420 mg/m^2 (n=5)): 5
- Any serious adverse event, patients ([5]; 420 mg/m^2 (n=5)): 1
- Discontinued treatment due to adverse event, patients ([5]; 420 mg/m^2 (n=5)): 2
- Maximum severity of adverse event Grade 1, patients ([5]; 420 mg/m^2 (n=5)): 1
- Maximum severity of adverse event Grade 2, patients ([5]; 420 mg/m^2 (n=5)): 2
- Maximum severity of adverse event Grade 3, patients ([5]; 420 mg/m^2 (n=5)): 2
- Maximum severity of adverse event ≥ Grade 3, patients ([5]; 420 mg/m^2 (n=5)): 2
- Related adverse event (related to study drug as assessed by the investigator), patients ([5]; 420 mg/m^2 (n=5)): 4
- Any adverse event, patients ([5]; 500 mg/m^2 (n=3)): 3
- Maximum severity of adverse event Grade 1, patients ([5]; 500 mg/m^2 (n=3)): 1
- Maximum severity of adverse event Grade 2, patients ([5]; 500 mg/m^2 (n=3)): 2
- Related adverse event (related to study drug as assessed by the investigator), patients ([5]; 500 mg/m^2 (n=3)): 2
- Any serious adverse event, patients ([5]; 625 mg/m^2 (n=18)): 6
- Discontinued treatment due to adverse event, patients ([5]; 625 mg/m^2 (n=18)): 2
- Maximum severity of adverse event Grade 1, patients ([5]; 625 mg/m^2 (n=18)): 4
- Maximum severity of adverse event Grade 2, patients ([5]; 625 mg/m^2 (n=18)): 4
- Maximum severity of adverse event Grade 3, patients ([5]; 625 mg/m^2 (n=18)): 9
- Maximum severity of adverse event Grade 5, patients ([5]; 625 mg/m^2 (n=18)): 1
- Maximum severity of adverse event ≥ Grade 3, patients ([5]; 625 mg/m^2 (n=18)): 10
- Related serious adverse event, patients ([5]; 625 mg/m^2 (n=18)): 1
- duration of QTc prolongation after infusion ([5]; 780 mg/m^2): up to 10 hours
- Any adverse event, patients ([5]; 780 mg/m^2 (n=9)): 9
- Any serious adverse event, patients ([5]; 780 mg/m^2 (n=9)): 4
- Maximum severity of adverse event Grade 1, patients ([5]; 780 mg/m^2 (n=9)): 1
- Maximum severity of adverse event Grade 2, patients ([5]; 780 mg/m^2 (n=9)): 4
- Maximum severity of adverse event Grade 3, patients ([5]; 780 mg/m^2 (n=9)): 3
- Maximum severity of adverse event Grade 5, patients ([5]; 780 mg/m^2 (n=9)): 1
- Maximum severity of adverse event ≥ Grade 3, patients ([5]; 780 mg/m^2 (n=9)): 4
- Related adverse event (related to study drug as assessed by the investigator), patients ([5]; 780 mg/m^2 (n=9)): 9
- Related serious adverse event, patients ([5]; 780 mg/m^2 (n=9)): 2
- overall tolerability ([5]; 20 to 780 mg/m^2): well tolerated
- cumulative toxicity ([5]; across dose levels): no evidence of cumulative toxicity
- drug-related renal toxicity ([5]; all dose levels): no evidence of drug-related renal toxicity
- MTD (maximum-tolerated dose) ([5]; i.v. infusion days 1, 8 and 15 every 28 days): 625 mg/m^2
- effect on platelets or white blood cells ([5]; in vivo): no effect on platelets or white blood cells
- patients with an AE that led to treatment discontinuation ([5]; n=46, all dose levels): 11%
- PR prolongation ([5]; no control group, chance effect not excluded): evidence for PR prolongation
- Creatine clearance ([5]; over time, all dose levels): stable over time and across all dose levels
- serum discolouration at blood draw ([5]; three patients (four blood draws), without any clinical correlates): discoloured serum, green in colour
- Any serious adverse event, patients ([5]; total patients (n=46)): 15
- Discontinued treatment due to adverse event, patients ([5]; total patients (n=46)): 5
- Maximum severity of adverse event Grade 1, patients ([5]; total patients (n=46)): 11
- Maximum severity of adverse event Grade 5, patients ([5]; total patients (n=46)): 2
- Maximum severity of adverse event ≥ Grade 3, patients ([5]; total patients (n=46)): 19
- Related serious adverse event, patients ([5]; total patients (n=46)): 4

Compound: imidazolium-(trans-DMSO-imidazole-tetrachlororuthenate) [NAMI-A]
- tolerability ([6]; monotherapy, clinic trials): moderately tolerated
- activity in combination ([6]; phase I/II combination study with gemcitabine): less activity in combination than with gemcitabine therapy alone
